Screening data (PubChem)
HSF1 inh – HSF1 inhibition; NIH3T3-HGL HSE-luciferase, MG132-induced, luminescence 8 h; stronger effect = lower value; actives 0.77% (n = 300,000); activity change, negative = inhibition, % at 7.5 µM (by protocol);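 active = more than half of replicate wells show activity change below -50%, luminescence cut by over half; inconclusive = some wells, but at most half, below -50%; inactive = no replicate well below -50%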;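 note: luciferase reports HSF-1 transcriptional activity via heat shock element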
HSF1 activator – increases HSF-1 driven luciferase reporter signal | NIH3T3-HGL HSF-1 luciferase reporter, MG132, 8 h; 100% = twice DMSO control signal | activation, % at 9 µM | actives 1.7% (n = 300,000) | AID 504408;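 active = mean replicate activation of at least 50% with a set share of replicates each reaching 50%; inconclusive = only one of those two conditions met; inactive = mean below 50% and too few replicates reaching it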
L major viab – Leishmania major promastigote growth inhibition; inhibition, % at 10 µM; AID 1063; actives 9% (n = 200,000); Leishmania major promastigotes, resazurin fluorescence viability; in the data active = inhibition above about 50%;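 note: promastigotes grown with compound for 44 hours at 28 °C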
T cruzi inh – T. cruzi replication inhibition; AID 1885; inhibition, % (concentration not given with the values); T. cruzi beta-gal in NIH3T3, luminescence, 90 h; actives 1.4% (n = 300,000);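 active = mean inhibition across valid replicates above about 55%, limit read from the data; inconclusive = mean below that limit but half or more replicates reach it; inactive = mean below it, under half of replicates reach it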;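 note: signal also drops with host cell toxicity which is not excluded here; higher percent means less beta-gal luminescence so fewer parasites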
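Assay system: NIH/3T3 fibroblasts plus reporter T. cruzi. Amount: NIH/3T3 cells, 5,000 per well. Buffer or medium: DMEM, 2% fetal bovine serum. Doses: compound pinned at 50 nL/well, DMSO. Schedule: ≥90 h infection period, 3 h prior cell attachment. Signal: luminescent β-galactosidase signal after 60 min lysis. Read-out: parasite load inhibition, %.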
Hsp70 activator – switches on Hsp70 transcription; actives 0.04% (n = 200,000); HeLa Hsp70 promoter luciferase reporter, luminescence; scaled: vehicle 0, proteasome-inhibitor control 100%; activation, % at 10 µM;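 active = activation above the mean across all tested compounds plus 3 SD, cutoff set per campaign, cut at about 5.5% in these data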
Large screens that a line does not name were inactive. Only a selection was taken, and hits are over-represented in it overall.

CCOC(=O)C1(CCOc2ccccc2)CCN(Cc2ccc(OC)cc2)CC1	none (no result: L major viab, Hsp70 activator)
Cc1cccc(NC(=O)c2cccc(Cn3cc(Br)c([N+](=O)[O-])n3)c2)c1C	T cruzi inh 58
O=C(Nc1cccc(F)c1)c1ccc2c(c1)OCCO2	HSF1 activator 57 (no result: L major viab, Hsp70 activator)
CCOc1cc(/C=N/O)ccc1OCc1ccc([N+](=O)[O-])cc1	L major viab 58
Cn1c(=O)oc2cc(S(=O)(=O)CCC(=O)Nc3ccccc3)ccc21	none (no result: L major viab, Hsp70 activator)
CN(Cc1cn(C)c2ccccc12)C(=S)Nc1cc(F)cc(F)c1	L major viab 74
CCOC(=O)c1[nH]c2ccc(F)cc2c1NC(=O)CN1CCN(C/C=C/c2ccccc2)CC1	L major viab 99.4
COc1ccc(CN2CCN(Cc3cccc4nonc34)CC2CCO)c(C)c1C (stereo not given)	T cruzi inh 66
Cc1nnc(SC(C)C(=O)Nc2c(C)n(C)n(-c3ccccc3)c2=O)n1N (stereo not given)	none
CC(C)CCn1c(=O)c2ccccc2n2c(CN3CCOCC3)nnc12	none
CC(C)OC(=O)c1cccc(-c2ccc(C=O)o2)c1	L major viab 88
O=C(Nc1ccc(S(=O)(=O)Nc2nccs2)cc1)c1ccc(F)cc1	none (no result: L major viab, Hsp70 activator)
CC(NC(=O)CN(c1ccc(Cl)cc1)S(C)(=O)=O)c1ccccc1 (stereo not given)	none (no result: L major viab, Hsp70 activator)
CC(C)N1CCN(Cc2ccc(-c3ccccc3Cl)o2)CC1CCO (stereo not given)	T cruzi inh 64
O=C(/C=C/c1ccc(Cl)cc1)NCCCN1CCOCC1	none (no result: L major viab, Hsp70 activator)
c1ccc(Cc2noc(CN3CCN(Cc4ccc5c(c4)OCO5)CC3)n2)cc1	L major viab 90
CC(C)C(=O)Nc1sc2c(c1-c1nc3ccccc3[nH]1)CCCC2	L major viab 61
Cc1ccccc1OCCCCn1cnc2ccccc21	none (no result: HSF1 inh, HSF1 activator)
CCCCN(CC)Cc1ccc(CNC(=O)Nc2ccc(Cl)cc2)o1	L major viab 98.0
Cc1ccc(S(=O)(=O)N2c3ccccc3OCC2c2ccccc2)cc1 (stereo not given)	HSF1 activator 56
O=C(CN(c1ccccc1)S(=O)(=O)c1ccccc1[N+](=O)[O-])Nc1ccccc1C(=O)N1CCOCC1	none
COc1ccc2c(c1)NC(C)(C)C=C2C	T cruzi inh 66
Cc1cc(C)c2c3c(sc2n1)C(c1cccc(F)c1)C(C#N)=C(N)O3 (stereo not given)	L major viab 89, T cruzi inh 72
O=C(Nc1nncs1)C12CC3CC(CC(Cl)(C3)C1)C2	none (no result: L major viab, Hsp70 activator)
CC(=O)c1cc2c(cc1NC(=O)c1ccc(C)cc1)OCCO2	none (no result: L major viab, Hsp70 activator)
COc1ccc(C(=O)N(c2ccc(OC)cc2)S(=O)(=O)c2cccs2)cc1	L major viab 77
CCNC(=S)NNC(=O)c1ccccc1Cl	L major viab 51
O=C(CCNC(=O)c1ccc(Br)cc1)NNC(=O)C1COc2ccccc2O1 (stereo not given)	none (no result: L major viab, Hsp70 activator)
Cc1ccc(C2(CCNCc3ccc(N(C)C)cc3)CCOC(C(C)C)C2)cc1 (stereo not given)	L major viab 100
COCc1cc(SC2CCCCC2)nc(C)n1	none
CC1=C(C(=O)c2ccccc2)C(c2cn(-c3ccccc3)nc2-c2ccc(Cl)cc2)NC(=S)N1 (stereo not given)	L major viab 100, T cruzi inh 60
CC(=O)Oc1ccc(N2C(=O)c3cccc4c([N+](=O)[O-])ccc(c34)C2=O)cc1	none (no result: L major viab, Hsp70 activator)
O=c1oc2c(-c3cccc(F)c3)cc(O)cc2s1	none
CN(Cc1ccccc1)Cc1c[nH]c2ccccc12	T cruzi inh 55
Cc1cc(C)n(C(=O)/C=C/c2cccs2)n1	none (no result: L major viab, Hsp70 activator)
COc1ccc(C(=O)N2CCCC(c3nc(-c4cccs4)no3)C2)cc1 (stereo not given)	HSF1 activator 59
O=C(c1cc(C(=O)N2CCCC2)cc([N+](=O)[O-])c1)N1CCCC1	none (no result: L major viab, Hsp70 activator)
CCCCCC#CCC#CCC#CCC#CCCCC(=O)O	L major viab 83.8
NC(N)=N/N=C/c1ccc(Cl)cc1Cl	T cruzi inh 62 (no result: L major viab, Hsp70 activator)
O=C(NC1=NCCS1)C1COc2ccccc2O1 (stereo not given)	HSF1 inh -51
CCCN1C[C@H](CSC)C[C@@H]2c3cccc4[nH]cc(c34)C[C@H]21	none
CC(OC(=O)CCc1nc2ccccc2c(=O)[nH]1)C(=O)NC1CCCC1 (stereo not given)	none
COCCn1c(-c2cccs2)csc1=Nc1cccnc1	none
Cc1ccc(/C=N/Nc2cc(C)nc(NCc3ccccc3)n2)cc1	none (no result: L major viab, Hsp70 activator)
C/C(=N/NC(=O)CN1CCN(S(=O)(=O)c2ccc(Br)cc2)CC1)c1ccco1	none
COc1ccc(-n2ncc(C(=O)NC3CC3)c2C2CCN(C(=O)OC(C)(C)C)CC2)cc1	none (no result: L major viab, Hsp70 activator)
Cc1cc(C)c(C)c(S(=O)(=O)N2CCN(C(=O)C3CSC4(C)CCC(=O)N34)CC2)c1C (stereo not given)	none (no result: L major viab, Hsp70 activator)
O=C1C(=O)N(CCS(=O)(=O)c2ccccc2)c2ccc(F)cc21	none (no result: L major viab, Hsp70 activator)
COc1ccc(C(=O)Nc2nc(-c3ccc([N+](=O)[O-])cc3)c(-c3ccccc3)s2)cc1	L major viab 68
COC(=O)c1cc(CNC(=O)c2cccc(Cl)c2Cl)ccc1OC	L major viab 53
COc1cc(C2C3=C(CCCC3=O)Nc3ccc4ncccc4c32)ccc1O (stereo not given)	none
CCN1CCN(c2ncnc3c2sc(=S)n3-c2ccccc2)CC1	L major viab 52
COc1ccc(O)c(/C=N/n2c(-c3ccco3)csc2=Nc2cccnc2)c1	L major viab 91
Cc1cccc2cc(CN(Cc3nnnn3C3CCCCC3)C3CCCC3)c3nnnn3c12	L major viab 50
Cc1ccc(Cl)cc1N1CCN(C(c2cccnc2)c2nnnn2C2CCCCC2)CC1 (stereo not given)	L major viab 99
CCOC(=O)C1=C(COC(=O)/C=C/c2ccco2)NC(=O)NC1C (stereo not given)	none (no result: L major viab, Hsp70 activator)
CC(C)(C)c1cc(N)n2nc(C(C)(C)C)cc2n1	L major viab 66
Cc1ccc(Cl)cc1NC(=S)N1CCC(c2ccccc2)C1 (stereo not given)	none
S=C(NC1CCCCC1)N1CCN(C/C=C/c2ccccc2)CC1	L major viab 94.4
CCS(=O)(=O)N1CCN(Cc2c[nH]c3ccccc23)CC1	none
COCCCNC(=S)Nc1c(C)cc(C)cc1C	none (no result: L major viab, Hsp70 activator)
Cc1cnc(NC(=O)CCc2ccccc2)s1	none (no result: L major viab, Hsp70 activator)
O=C(COc1ccccc1)N=C1SC2CS(=O)(=O)CC2N1CCc1ccccc1 (stereo not given)	none (no result: L major viab, Hsp70 activator)
O=C(COC(=O)c1ccc(F)cc1F)Nc1ccc2[nH]c(=O)[nH]c2c1	none
CCCN(Cc1ccccc1)C(=S)Nc1cccc(C(F)(F)F)c1	L major viab 91
COc1ccc(F)cc1C(=O)C1CCCN(Cc2cn(C)c3ccccc23)C1 (stereo not given)	L major viab 90
Cc1ccc(S(=O)(=O)CCC(=O)N2CCN(c3ccc(Cl)cc3)CC2)cc1	none
Nc1c(Cl)ncnc1N/N=C/c1ccc2ccccc2n1	L major viab 100 (no result: HSF1 inh, HSF1 activator, T cruzi inh)
